This is an account of results in ChEMBL document CHEMBL3526035, “Role of the intestinal peptide transporter PEPT1 in oseltamivir absorption: in vitro and in vivo studies” (Drug Metab Dispos, 2012).

Data set [1] is described as follows: Drug uptake in CHOK1 cells incubated for 30s to 15 mins by HPLC coupled with radiodetection analysis. Type of data set: ADME, cell-based, Cricetulus griseus. As to conditions: chinese hamster, cho-k1, 0.25 h; call rule not given here. In short, it runs like this:
(§1)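 Accumulation of [14C]oseltamivir or its carboxylate in CHO-PEPT1 versus CHO-K1 cells. Conditions varied: KH buffer (with MES) or Hanks' balanced salt solution, pH 5 or 6 readjusted after substrate addition, 30 s to 15 min at 37°C. Uptake was quenched with ice-cold PBS-BSA, followed by Triton X-100 lysis, scintillation counting, and BCA protein normalization. HPLC-radiodetection checked ester stability.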

The nature of data set [2]: Tmax in healthy human at 150 mg, po administered as single dose by HPLC-tandem mass spectrometry under fed conditions. It is filed as ADME, organism-based. As to conditions: in vivo. An outline of the steps:
(§2)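 Open-label crossover food-effect study in 18 healthy volunteers (9 male, 9 female, mean age 26). Each received a single 150 mg oral dose of the marketed formulation, once fasting from midnight and once after a high-fat, high-calorie breakfast, separated by a 7–10 day washout. Plasma and urine were collected over 0–72 h and assayed by HPLC-MS/MS for oseltamivir and carboxylate.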

Data set [3] in a line: Cmax in juvenile breast-fed Sprague-Dawley rat at 30 mg/kg, po administered as water solution by HPLC-tandem mass spectrometry. It is filed as ADME, organism-based. Details: dose 30 mg/kg, route oral. As to conditions: in vivo. In short, it runs like this: (§3)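 7-day-old Sprague-Dawley pups (9.7-18.9 g, both sexes), 15 per group. Given 30 mg/kg by oral gavage (10 ml/kg); breast-fed pups stayed with dams, fasted pups were removed 8 h before dosing. Blood taken by cardiac puncture under isoflurane at 0.25, 0.5, 1, 2 and 5 h, n=3 per time point (composite design). Dichlorvos-treated plasma assayed by LC-MS/MS; AUC0-5h by noncompartmental analysis.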

Data set [4] in a line: AUC(0 to infinity) in adult fed Sprague-Dawley rat at 30 mg/kg, po administered as 125 mM aqueous Gly-Sar solution by HPLC-tandem mass spectrometry. Type of data set: ADME, organism-based. Details: time infinity, dose 30 mg/kg, route oral. As to conditions: plasma. An outline of the steps: (§4)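 Sprague-Dawley males, 7-8 weeks, 243-283 g, jugular-cannulated, 3 days' recovery; fed (chow ad libitum). Single oral dose of 30 mg/kg (free base) at 10 ml/kg; 3 rats/group. Jugular blood taken at 0.25-24 h into K2EDTA with dichlorvos, kept on ice. Plasma analysed by validated LC-MS/MS (0.1-500 μg/l). Noncompartmental analysis; AUC by linear trapezoid, AUC0-∞ extrapolated using λz.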

Data set [5] is described as follows: AUC(0 to 6 hrs) in adult fed Sprague-Dawley rat at 30 mg/kg, po administered as 125 mM aqueous Gly-Sar solution by HPLC-tandem mass spectrometry. Type of data set: ADME, organism-based. Also noted: time < 6 hr, dose 30 mg/kg, route oral. As to conditions: plasma. In short, it runs like this: as §4
A short description of data set [6]: Cmax in adult fed Sprague-Dawley rat at 30 mg/kg, po administered as water solution by HPLC-tandem mass spectrometry. It is filed as ADME, organism-based. Also noted: dose 30 mg/kg, route oral. As to conditions: in vivo. In short, it runs like this:
(§5)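 Adult cannulated Sprague-Dawley rats, fasted (from 6 h predose) or fed, dosed orally at 30 mg/kg (10 ml/kg), 3 per group. Serial jugular plasma with dichlorvos stabilisation, measured by LC-MS/MS. Cmax read graphically from the concentration-time profile.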

The nature of data set [7]: AUC(0 to infinity) in adult fasted Sprague-Dawley rat at 30 mg/kg, po administered as water solution by HPLC-tandem mass spectrometry. Details: time infinity, dose 30 mg/kg, route oral. It is filed as ADME, organism-based. As to conditions: plasma. In short, it runs like this: (§6)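 Adult male Sprague-Dawley rats (243-283 g), jugular-cannulated, fasted from 6 h before dosing through the 6-h study. Given 30 mg/kg orally (free base) at 10 ml/kg, n=3/group. Blood sampled at 0.25-6 h into K2EDTA with dichlorvos esterase inhibitor. Plasma assayed by LC-MS/MS (0.1-500 μg/l). Noncompartmental analysis: linear-trapezoid AUC; infinity extrapolation via log-linear terminal λz.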

The nature of data set [8]: Terminal half life in healthy human at 150 mg, po administered as single dose by HPLC-tandem mass spectrometry under fasting conditions. It is filed as ADME, organism-based. As to conditions: in vivo, read-out: beta t1/2 (converted). An outline of the steps: as §2
Data set [9] is described as follows: Tmax in healthy human at 150 mg, po administered as single dose by HPLC-tandem mass spectrometry under fasting conditions. It is filed as ADME, organism-based. As to conditions: in vivo. In short, it runs like this:
as §2

A short description of data set [10]: Cmax in healthy human at 150 mg, po administered as single dose by HPLC-tandem mass spectrometry under fasting conditions. It is filed as ADME, organism-based. Also noted: dose 150 mg, route oral. As to conditions: in vivo. An outline of the steps:
(§7)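 Open-label crossover in 18 healthy volunteers (9 male, 9 female, mean age 26). Each received marketed oseltamivir 150 mg orally, once fasted from midnight and once after a high-fat, high-calorie breakfast, with a 7-10 day washout. Plasma and urine collected over 0-72 h and analysed by HPLC-MS/MS. AUC and Cmax compared after log transformation.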

Data set [11] in a line: AUC(0 to 6 hrs) in adult fed Sprague-Dawley rat at 30 mg/kg, po administered as water solution by HPLC-tandem mass spectrometry. Type of data set: ADME, organism-based. As to conditions: plasma. Details: time < 6 hr, dose 30 mg/kg, route oral. In short, it runs like this:
as §4

A short description of data set [12]: AUC(0 to 6 hrs) in adult fasted Sprague-Dawley rat at 30 mg/kg, po administered as solution in bovine milk by HPLC-tandem mass spectrometry. Type of data set: ADME, organism-based. Details: time < 6 hr, dose 30 mg/kg, route oral. As to conditions: in vivo. An outline of the steps:
as §6

Data set [13] can be described thus: Cmax in adult fed Sprague-Dawley rat at 30 mg/kg, po administered as solution in bovine milk by HPLC-tandem mass spectrometry. Details: dose 30 mg/kg, route oral. As to conditions: in vivo. Type of data set: ADME, organism-based. In short, it runs like this:
as §5

The nature of data set [14]: AUC(0 to 24 hrs) in healthy human at 150 mg, po administered as single dose by HPLC-tandem mass spectrometry under fed conditions. It is filed as ADME, organism-based. Details: time < 24 hr, dose 150 mg, route oral. As to conditions: plasma. In short, it runs like this:
as §7

The nature of data set [15]: AUC(0 to infinity) in adult fed Sprague-Dawley rat at 30 mg/kg, po administered as water solution by HPLC-tandem mass spectrometry. Details: time infinity, dose 30 mg/kg, route oral. As to conditions: plasma. Type of data set: ADME, organism-based. In short, it runs like this: as §4
Data set [16] is described as follows: Tmax in adult fasted Sprague-Dawley rat at 30 mg/kg, po administered as 125 mM aqueous Gly-Sar solution by HPLC-tandem mass spectrometry. As to conditions: in vivo. Also noted: dose 30 mg/kg, route oral. It is filed as ADME, organism-based. In short, it runs like this:
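Male Sprague-Dawley rats (7–8 weeks, 243–283 g) had jugular-vein cannulas and 3 days' recovery. Fasting ran from 6 h predose through the 6 h study. Three rats per vehicle received 30 mg/kg oral (10 ml/kg). Blood was sampled 0.25–6 h into K2EDTA tubes with dichlorvos. Plasma was assayed by HPLC-MS/MS (0.1–500 µg/l). Tmax was read graphically (noncompartmental).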

Data set [17] can be described thus: Drug uptake in CHOK1 cells expressing human PEPT1 incubated for 30s to 15 mins by HPLC coupled with radiodetection analysis. As to conditions: chinese hamster, cho-k1, 0.25 h. It is filed as ADME, cell-based, Cricetulus griseus. An outline of the steps:
as §1

Data set [18] is described as follows: Tmax in adult fed Sprague-Dawley rat at 30 mg/kg, po administered as 125 mM aqueous Gly-Sar solution by HPLC-tandem mass spectrometry. Type of data set: ADME, organism-based. Details: dose 30 mg/kg, route oral. As to conditions: in vivo. An outline of the steps:
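Cannulated adult male Sprague-Dawley rats with chow ad libitum, 3 per vehicle, were given oral 30 mg/kg (10 ml/kg). Plasma analysis was by HPLC-MS/MS, with Tmax taken graphically from concentration-time profiles.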

A short description of data set [19]: AUC(0 to 5 hrs) in juvenile fasted Sprague-Dawley rat at 30 mg/kg, po administered as 125 mM aqueous Gly-Sar solution by HPLC-tandem mass spectrometry. Type of data set: ADME, organism-based. Also noted: time < 5 hr, dose 30 mg/kg, route oral. As to conditions: plasma. In short, it runs like this: as §3
The nature of data set [20]: Cmax in juvenile fasted Sprague-Dawley rat at 30 mg/kg, po administered as water solution by HPLC-tandem mass spectrometry. Details: dose 30 mg/kg, route oral. As to conditions: in vivo. It is filed as ADME, organism-based. An outline of the steps: as §3
The nature of data set [21]: AUC(0 to 24 hrs) in adult fed Sprague-Dawley rat at 30 mg/kg, po administered as 125 mM aqueous Gly-Sar solution by HPLC-tandem mass spectrometry. Type of data set: ADME, organism-based. Also noted: time < 24 hr, dose 30 mg/kg, route oral. As to conditions: plasma. In short, it runs like this: as §4
Data set [22] can be described thus: AUC(0 to infinity) in adult fasted Sprague-Dawley rat at 30 mg/kg, po administered as 125 mM aqueous Gly-Sar solution by HPLC-tandem mass spectrometry. Type of data set: ADME, organism-based. Also noted: time infinity, dose 30 mg/kg, route oral. As to conditions: plasma. An outline of the steps:
as §6

Data set [23] is described as follows: Drug uptake in CHOK1 cells expressing human PEPT1 at 5 to 100 uM after 10 mins by HPLC coupled with radiodetection analysis. Type of data set: ADME, cell-based, Cricetulus griseus. As to conditions: chinese hamster, cho-k1, 10 min.

One may read the Tmax as the time from dosing to the highest level. A word on the Cmax: it is the maximum level reached in the sampled fluid or tissue. As usually defined, the AUC(0-inf) is the area under the concentration-time curve extrapolated to infinity. Usually AUC(0-t) stands for the area under the concentration-time curve up to a stated or last time point. A high value points to more exposure. Regarding `CCC(CC)O[C@@H]1C=C(C(=O)O)C[C@H](N)[C@H]1NC(C)=O` [OSELTAMIVIR CARBOXYLATE], the Drug uptake result in [1], in data set [17] and in [23] was “Active” each time. Further, the Tmax is 5.42 h in [2], 4.37 h in data set [9], 1.17 h in data set [16] and 1.42 h in [18]. In addition, the Cmax in data set [3] turned out to be 1500 ng/mL; in [6], 1110 ng/mL; in data set [10], 551 ng/mL; in data set [13] it was 1310 ng/mL; in [20], 3100 ng/mL. In addition, the AUC(0-inf) in data set [4] was 4870 ng·h/mL; in data set [7] it was 6140 ng·h/mL; in data set [15], 5290 ng·h/mL; in data set [22], 8860 ng·h/mL. Also, the AUC(0-t) at 6 h was found to be 2960 ng·h/mL in [5], 3540 ng·h/mL in [11] and 5810 ng·h/mL in data set [12]. The half-life in [8] is 6.87 h. In addition, the exposure AUC(0-t) at 24 h in data set [14] turned out to be 5060 ng·h/mL; in data set [21], 4860 ng·h/mL. Also, in [19], the AUC(0-t) at 5 h turned out to be 10900 ng·h/mL.

Take `CCOC(=O)C1=C[C@@H](OC(CC)CC)[C@H](NC(C)=O)[C@@H](N)C1` [OSELTAMIVIR]: the Drug uptake result in data set [1], in data set [17] and in [23] was “Active” each time. Moreover, the Tmax in [2] was determined as 2.06 h; in [9], 0.806 h; in data set [16], 0.25 h; in [18] it was 0.66 h. Further, the Cmax is 6140 ng/mL in data set [3]; 1270 ng/mL in data set [6]; 124 ng/mL in data set [10]; 1430 ng/mL in [13]; 10500 ng/mL in data set [20]. Further, the AUC(0-inf) in data set [4] worked out at 2840 ng·h/mL; in data set [7] it was 2710 ng·h/mL; in data set [15] it was 2510 ng·h/mL; in data set [22], 3810 ng·h/mL. Also, the AUC(0-t) at 6 h in [5] is 2280 ng·h/mL; in data set [11] it was 2200 ng·h/mL; in [12] it was 3010 ng·h/mL. Also, the half-life in data set [8] was 1.61 h. The AUC(0-t) at 24 h in data set [14] turned out to be 280 ng·h/mL; in data set [21] it was 2830 ng·h/mL. Moreover, the AUC(0-t) at 5 h in [19] was 27100 ng·h/mL.
